What is called IC50 is the concentration needed to halve the response being measured.

In ChEMBL document CHEMBL1146568, “Xanthones and benzophenones from the stems of Garcinia multiflora” (J Nat Prod, 2003) one finds IC50 and LC50 data, which are given here for 7 compounds.

Data set [1] deals with Radical scavenging activity. Description: Antioxidant activity assessed as DPPH radical scavenging activity. The format is functional. A digest of the protocol: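 Test sample in EtOH mixed with a 0.1 mM DPPH solution in EtOH (concentration before mixing). Absorbance read at 517 nm after 20 min. Scavenging taken as the drop in DPPH absorbance, expressed as a percentage of a DPPH control without sample. Catechin served as the positive control.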
For orientation: The DPPH test is a chemical assay of radical scavenging.

Data set [2] can be described thus: Toxicity against brine shrimp. The format is organism-based. The conditions noted are these: artemia, in vivo; read-out: LD50 (the source's name).

Molecules are shown by their SMILES. Where only a bound is given, the exact number is not on record here.

Take `O=C(c1cccc(O)c1)c1c(O)cc(O)cc1O`: the 50% inhibitory concentration (IC50) in data set [1] turned out to be 66.3 µM. The LC50 in data set [2] is more than 100 µM. Taken in the same sequence, the figures for `CC(C)=CCC/C(C)=C\CC1(CC=C(C)C)C(=O)C(O)=Cc2oc3cc(O)cc(O)c3c(=O)c21` (configuration not stated) [GARCINIANONE B] were 145 µM and 25.8 µM. Turning to `CC(C)=CCC/C(C)=C/CC1(CC=C(C)C)C(=O)C(O)=Cc2oc3cc(O)cc(O)c3c(=O)c21` (configuration not stated) [GARCINIANONE A], the concentration for half-maximal inhibition (IC50) in data set [1] was found to be 107 µM. Also, the LC50 in data set [2] is 7.7 µM. On to `O=C(c1ccc(O)c(O)c1)c1c(O)cc(O)cc1O` [MACLURIN], for which the IC50 in data set [1] was 5.3 µM. Also, in data set [2], the LC50 worked out at 43.1 µM.

For the compound `COc1cc(O)cc(O)c1C(=O)c1ccc(O)c(O)c1`, in data set [1], the half-maximal inhibitory concentration (IC50) stood at 7.8 µM. Moreover, in data set [2], the LC50 was more than 100 µM. Regarding `COc1ccc2cc3[n+](cc2c1OC)CCc1cc2c(cc1-3)OCO2` [BERBERINE CHLORIDE], in data set [2], the LC50 stood at 67 µM.

Turning to `Oc1cc(O)c2c(c1)OC(c1ccc(O)c(O)c1)C(O)C2` (configuration not stated) [CATECHIN], the IC50 in data set [1] was found to be 2.53 µM.
